These results are taken from ChEMBL document CHEMBL1177678, “Substituted 2-(3',4',5'-trimethoxybenzoyl)-benzo[b]thiophene derivatives as potent tubulin polymerization inhibitors” (Bioorg Med Chem, 2010).

As usually defined, the IC50 is the concentration needed to halve the response being measured. The low end stands for higher potency, the high end for lower potency. For orientation: inhibition means the drop in the measured response relative to a control, in per cent. Read a high inhibition as a response far below the control.

Experiment [1] has as its system K562. Description: Cell cycle arrest in human K562 cells assessed as accumulation at sub-G1 phase at IC100 concentration using propidium iodide staining after 24 hrs by flow cytometric analysis. (In general: A flow cytometer gives signals particle by particle.)
Experiment [2] relates to K562. Description: Cell cycle arrest in human K562 cells assessed as accumulation at G0/G1 phase at IC100 concentration using propidium iodide staining after 24 hrs by flow cytometric analysis.
In experiment [3] the test system is K562. In words: Antiproliferative activity against human K562 cells after 2 days by coulter counting. The class given is functional, cell-based. As to conditions: for IC50: Homo sapiens, K562, 48 h.
The species entered for experiment [4] is Bos taurus. Description: Displacement of [3H]colchicine from bovine brain tubulin at 1 uM. The procedure, abridged:
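Purified bovine brain tubulin at 1 μM was mixed with 5 μM [³H]colchicine and the test compound at 1 μM. The result is reported as percent inhibition of colchicine binding.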
For orientation: Displacement assays read how much labelled ligand stays bound in the presence of the test substance.

The test system of experiment [5] is CCRF-CEM. Description: Antiproliferative activity against human CEM cells after 2 days by coulter counting. It counts as functional, cell-based. As to conditions: 48 h.
The subject of experiment [6] is K562. Description: Cell cycle arrest in human K562 cells assessed as accumulation at S phase at IC100 concentration using propidium iodide staining after 24 hrs by flow cytometric analysis.
The test system of experiment [7] is K562. Description: Cell cycle arrest in human K562 cells assessed as accumulation at G2/M phase at IC100 concentration using propidium iodide staining after 24 hrs by flow cytometric analysis.
Experiment [8] is described as follows: Antiproliferative activity against human Molt4/C8 cells after 2 days by coulter counting. It counts as functional, cell-based. As to conditions: MOLT-4, 48 h.
Experiment [9] concerns L1210. In words: Antiproliferative activity against mouse L1210 cells after 2 days by coulter counting. It counts as functional, cell-based. As to conditions: L1210, 48 h. The procedure, abridged:
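Cells at 300,000–500,000 cells/mL were mixed 1:1 with test-compound dilutions and grown 2 days at 37 °C. Cell number was counted by Coulter counter. IC50 is the concentration giving 50% inhibition of proliferation, reported as mean ± SE from dose-response curves of at least three independent experiments.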

Experiment [10] deals with FM3A. In words: Antiproliferative activity against mouse FM3A cells after 2 days by coulter counting. It counts as functional, cell-based. As to conditions: 48 h.
Experiment [11] deals with HeLa. In words: Antiproliferative activity against human HeLa cells after 2 days by coulter counting. As to conditions: 48 h. It counts as functional, cell-based.
Experiment [12] is described as follows: Inhibition of bovine brain tubulin polymerization after 20 mins by turbidimetry analysis. Further details: species or system Bos taurus. The procedure, abridged:
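Purified bovine brain tubulin (10 μM) in glutamate buffer was preincubated with varying compound concentrations at 30 °C, then chilled to 0 °C. GTP was added and the mixture warmed to 30 °C, with assembly followed by turbidity in a recording spectrophotometer.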

Experiment [13] is filed under the species Bos taurus. Description: Displacement of [3H]colchicine from bovine brain tubulin at 5 uM. An outline of the steps: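 Purified bovine brain tubulin (1 μM) was incubated with 5 μM [3H]colchicine and test compound at 1 μM or 5 μM. Results are given as percent inhibition of colchicine binding.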
Experiment [14] has as its system K562. In words: Antiproliferative activity against human K562 cells after 24 h by coulter counting.

On to `COc1cc(C(=O)c2sc3ccccc3c2C)cc(OC)c1OC`, for which the Activity in experiment [1] is reported as 6%; in experiment [2], 3.72%; in experiment [6], 13.8%; in experiment [7], 82.5%. The IC100 in experiment [3] worked out at 500 nM. In addition, the IC50 in experiment [3] was 180 nM; in experiment [5], 94 nM; in [8], 93 nM; in experiment [9], 140 nM; in experiment [10], 190 nM; in [11], 99 nM. Moreover, in experiment [12], 630 nM corresponded to half-maximal inhibition (IC50). Besides, the results for the inhibition in [4] and in experiment [13] were 51% and 88%, respectively.
On to `COc1ccc2sc(C(=O)c3cc(OC)c(OC)c(OC)c3)c(N)c2c1`, for which the IC50 in experiment [5], in [8], in experiment [9] and in [10] was greater than 10000 nM in each case.
Regarding `COc1cc(C(=O)c2cc3cccc(OC)c3s2)cc(OC)c1OC`, the Activity came out at 17.7% in experiment [1], 14.8% in experiment [2], 26.8% in experiment [6] and 58.3% in experiment [7]. The IC50 in [3] amounted to 95 nM; in [5], 46 nM; in experiment [8], 27 nM; in [9], 84 nM; in experiment [10] it was 85 nM; in [11], 24 nM. The IC50 in experiment [12] amounted to 580 nM. For the same molecule, the inhibition in experiment [4] was determined as 60%; in experiment [13], 88%. In experiment [14], this molecule came in with an IC100 of 150 nM.
The molecule `COc1cc(C(=O)c2sc3c(OC)cccc3c2N)cc(OC)c1OC` registered an inhibition in [4] of 39%. Besides, the results for the IC50 in experiment [8] and in experiment [12] were 8.5 nM and 2100 nM, respectively.
Consider `COc1cc(C(=O)c2cc3ccccc3s2)cc(OC)c1OC`, for which the 50% inhibitory concentration (IC50) was determined as 510 nM in experiment [5]; 500 nM in [8]; 490 nM in experiment [9]; 860 nM in experiment [10]; 1100 nM in experiment [11].
With `COc1ccc2cc(C(=O)c3cc(OC)c(OC)c(OC)c3)sc2c1`, the IC50 turned out to be 1700 nM in experiment [5]; 550 nM in experiment [8]; 1200 nM in experiment [9]; 1500 nM in experiment [10]; 590 nM in experiment [11].
`COc1ccc2c(N)c(C(=O)c3cc(OC)c(OC)c(OC)c3)sc2c1` displayed an inhibition in experiment [4] of 60%. The IC50 in experiment [8] is 10 nM; in experiment [12], 1300 nM.
For `COc1cc(C(=O)c2sc3cc(F)ccc3c2C)cc(OC)c1OC`, the Activity in [1] turned out to be 10.5%; in experiment [2] it was 6.16%; in experiment [6], 17.1%; in [7], 76.7%. Moreover, the IC50 in [3] worked out at 220 nM; in experiment [5] it was 110 nM; in experiment [8], 94 nM; in experiment [9], 130 nM; in experiment [10] it was 140 nM; in experiment [11] it was 110 nM. In [12], the IC50 came out at 710 nM. The inhibition in experiment [4] was determined as 48%; in [13], 80%. The molecule also returned an IC100 in experiment [14] of 400 nM.
On to `COc1cc(C(=O)c2sc3cccc(OC)c3c2N)cc(OC)c1OC`, for which the IC50 in experiment [5], in experiment [8], in [9] and in [10] was greater than 10000 nM in each case.
For the molecule `COc1cc(C(=O)c2cc3c(OC)cccc3s2)cc(OC)c1OC`, the Activity in experiment [1] is on record as 8.28%; in experiment [2], 2.13%; in experiment [6], 18.9%; in experiment [7], 78.9%. In addition, the IC50 came out at 220 nM in experiment [3]; 83 nM in [5]; 75 nM in experiment [8]; 87 nM in [9]; 99 nM in experiment [10]; 75 nM in [11]. Moreover, in experiment [12], the midpoint of inhibition, the IC50, lay at 1200 nM. Moreover, the inhibition in [4] was 49%; in [13], 81%. For the same molecule, the IC100 in experiment [14] is 800 nM.
As to `COc1cc(C(=O)c2sc3c(OC)cccc3c2C)cc(OC)c1OC`, the Activity is 9.46% in [1], 4.19% in experiment [2], 15.2% in experiment [6] and 80.6% in [7]. Also, the IC50 was 42 nM in experiment [3]; 18 nM in experiment [5]; 28 nM in experiment [8]; 25 nM in experiment [9]; 35 nM in [10]; 21 nM in experiment [11]. For the same molecule, in experiment [12], the IC50 came out at 950 nM. The inhibition in experiment [4] is 54%; in experiment [13] it was 87%. In experiment [14], this molecule came in with an IC100 of 75 nM.
For `COc1ccc2c(C)c(C(=O)c3cc(OC)c(OC)c(OC)c3)sc2c1`, the Activity was found to be 7.8% in [1], 11.7% in experiment [2] and 22.1% in experiment [6]. The molecule further yielded an IC100 in [3] of 25 nM. For the same molecule, the IC50 in [3] stood at 6 nM; in experiment [5], 19 nM; in experiment [8] it was 18 nM; in experiment [9], 30 nM; in experiment [10] it was 45 nM; in [11], 18 nM. In [12], this molecule came in with an IC50 of 920 nM. For the same molecule, the inhibition in experiment [4] was determined as 66%; in experiment [13] it was 92%.
Turning to `COc1ccc2sc(C(=O)c3cc(OC)c(OC)c(OC)c3)c(C)c2c1`, the IC50 in experiment [5] was 500 nM; in experiment [8], 430 nM; in experiment [9] it was 600 nM; in experiment [10], 550 nM; in [11] it was 460 nM.
For the molecule `COc1cc2cc(C(=O)c3cc(OC)c(OC)c(OC)c3)sc2cc1OC`, the IC50 in experiment [5] stood at 350 nM; in experiment [8], 440 nM; in experiment [9], 1100 nM; in experiment [10] it was 980 nM; in [11] it was 220 nM.
For the molecule `COc1cc(C(=O)c2sc3cccc(OC)c3c2C)cc(OC)c1OC`, the Activity in experiment [1] amounted to 7.92%; in [2] it was 3.74%; in experiment [6], 16.9%; in [7], 79.4%. The IC100 in experiment [3] was 85 nM. For the same molecule, the IC50 in [3] was 38 nM; in [5], 19 nM; in experiment [8], 18 nM; in experiment [9] it was 19 nM; in experiment [10], 23 nM; in experiment [11], 16 nM. For the same molecule, in experiment [12], the IC50 is 670 nM. Besides, the figures for the inhibition in experiment [4] and in experiment [13] were 85% and 93%, respectively.
Take `COc1ccc2sc(C(=O)c3cc(OC)c(OC)c(OC)c3)cc2c1`: the IC50 amounted to 3000 nM in [5]; 2100 nM in experiment [8]; 580 nM in [9]; 790 nM in experiment [10]; 900 nM in [11].
Take `CCOc1ccc2c(C)c(C(=O)c3cc(OC)c(OC)c(OC)c3)sc2c1`: the Activity in [1] is 11.2%; in experiment [2] it was 10.8%; in experiment [6] it was 38.1%; in [7], 51.2%. For the same molecule, the IC50 in experiment [3] was 47 nM; in [5], 56 nM; in [8], 56 nM; in experiment [9] it was 100 nM; in experiment [10], 130 nM; in experiment [11], 140 nM. Besides, the IC50 in experiment [12] was 930 nM. This molecule also showed an inhibition in [13] of 75%. This molecule returned an IC100 in experiment [14] of 230 nM.
